Dynein cargo inh – inhibitors of GR-EGFP nuclear translocation, primary screen, dynein cargo transport inhibitor project, imaging, high-content, 3617.4 mouse cells. test concentration mostly 20 µM; stimulated with dexamethasone, 1 µM; hits give low values. z-score, hits read low. actives 0.47% (n = 220,000). AID 1381, 2008;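 active = plate z-score of nuclear minus cytoplasmic receptor signal below a set negative limit, without overly bright fluorescence or cell loss, cut at about -3.5 in these data, passing the limit was not always enough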;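 note: z-score of nuclear minus cytoplasmic ring GR-EGFP intensity difference per well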
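Schedule: 48 h induction, then 1 h compound, then 30 min agonist, 37 °C. Buffer or medium: tetracycline-free induction medium containing charcoal-stripped FBS. Reagent: 1.0 µM final dexamethasone stimulus. Evaluation: nuclear versus cytoplasmic GR-EGFP signal, averaged per well. Signal: high-content fluorescence imaging after fixation.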
SDO1 yeast rescue – growth rescue of sdo1-depleted yeast, primary screen, S. cerevisiae, bone marrow failure model | S. cerevisiae sdo1-depleted JHY4D growth rescue, OD600 30 h; hits give high values; pdr5 snq2 efflux-pump mutant strain | z-score at 10 µM | actives 0.21% (n = 140,000) | AID 817, 2007;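 active = z-score above 3 at both the 24 hr and the 30 hr optical density reads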;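 note: z-score against mean and SD of all compound wells on the same plate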
HCT116 bCat-KO – primary screen for growth suppressors in beta-catenin knockout HCT116 cells (colon tumor, human); AID 818, 2007; viability, % at 10 µM; actives 1.5% (n = 140,000); HCT116 beta-catenin knockout viability, CellTiter-Glo, 60 h; hits give low values;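 active = viability at or under a set limit, the compound median less 4 SD, cut at about 6% in these data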;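 note: 0% = Hyamine 1622 control at 20 µM and 100% = untreated cell control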
Autophagy mod – autophagy modulators in MEF cells, primary screen, imaging, high-content, MEF GFP-LC3; MEF GFP-LC3 puncta imaging; test concentration mostly 10 µM; calls only at 10 µM (by protocol); actives 0.98% (n = 190,000); AID 463193, 2010;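 active = percentage of spot-positive cells more than 3 SD above its plate mean, without a fluorescence outlier flag or 80% toxicity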;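 note: spot-positive cell cutoff set from DMSO-treated cells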
PTEN del growth – growth suppression of PTEN-null HCT116, primary screen, cell-based, CellTiter-Glo; HCT116 PTEN-null viability, 60 h; hits give low values; viability, % at 10 µM; actives 1.2% (n = 140,000); AID 827, 2007;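 active = viability at or below a set limit, 4 SD under the median of all tested compounds, cut at about 3.7% in these data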;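 note: PTEN knockout HCT116 line with beta catenin targeted HCT116 as companion control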
Numbers without * were called inactive; ! = not confirmed by another sample. A selection: hits, their analogues and other compounds. The true share with any hit is near 2.2%.

What do the screens show for `Cc1ccc(NC(=O)/C(C#N)=C/c2ccc(C)s2)c(C)c1`?
Dynein cargo inh: -0.18; SDO1 yeast rescue: 0.75; HCT116 bCat-KO: 105; Autophagy mod: active; PTEN del growth: 92

How did COc1ccc(C(=O)COC(=O)c2ccc(NC(=O)c3ccccc3)cc2)cc1 do in these assays?
Dynein cargo inh: -0.1; SDO1 yeast rescue: 1.5; HCT116 bCat-KO: 1.1*; Autophagy mod: inactive; PTEN del growth: 33

Results for CCOC(=O)c1sc(NC(=O)CSc2n[nH]c(-c3ccccc3)n2)c(C#N)c1C ?
Dynein cargo inh: -1.1; SDO1 yeast rescue: -1.1; HCT116 bCat-KO: 71; Autophagy mod: active; PTEN del growth: 81

Results for S=c1[nH]nc(Cc2ccc(Cl)cc2)o1 ?
Dynein cargo inh: -0.72

How did COc1cc2c(cc1OC)CN(CC(=O)Nc1cccc(C)c1)CC2 do in these assays?
Dynein cargo inh: 1.3; SDO1 yeast rescue: -0.63; HCT116 bCat-KO: 76; Autophagy mod: inactive; PTEN del growth: 81

Results for CCOc1cccc2cc(-c3nnc(NCc4ccc5c(c4)OCO5)s3)c(=O)oc12 ?
Dynein cargo inh: 0.065; SDO1 yeast rescue: -1.9; HCT116 bCat-KO: 68; Autophagy mod: active; PTEN del growth: 51

What do the screens show for `c1coc(CN2CCN(C(c3cccs3)c3nnnn3C3CCCC3)CC2)c1` (centres undefined)?
Dynein cargo inh: -0.9; SDO1 yeast rescue: 0.01; HCT116 bCat-KO: 94; Autophagy mod: inactive; PTEN del growth: 96

How did CCC(=O)NC(=S)NNC(=O)c1ccc(O)cc1 do in these assays?
Dynein cargo inh: -0.044; Autophagy mod: inactive

How did CC(C)(C)c1cc(NC(=O)COc2ccc(Br)cc2)n(-c2ccccc2)n1 do in these assays?
Dynein cargo inh: 0.95; SDO1 yeast rescue: -0.53; HCT116 bCat-KO: 61; Autophagy mod: inactive; PTEN del growth: 57

How did O=S(=O)(NCC1CCCO1)c1ccc(-c2ccc(Cl)cc2)cc1 (centres undefined) do in these assays?
Dynein cargo inh: -0.97; Autophagy mod: active

Results for C=CCOC(=O)c1cc(-c2ccc(/C=C3\C(=O)NC(=O)C(C#N)=C3C)o2)ccc1Cl ?
Dynein cargo inh: -4.4*; SDO1 yeast rescue: -0.52; HCT116 bCat-KO: 108; Autophagy mod: inactive; PTEN del growth: 109

How did CC(C)=NOc1nc(N(C)C)nc(N2CCOCC2)n1 do in these assays?
Dynein cargo inh: 0.25

What do the screens show for `CCC(Sc1nc2cc3c(cc2c(=O)n1Cc1ccco1)OCO3)C(=O)NCCOC` (centres undefined)?
Dynein cargo inh: 0.56; SDO1 yeast rescue: 0.43; HCT116 bCat-KO: 102; Autophagy mod: inactive; PTEN del growth: 100

What do the screens show for `COc1ccc([N+](=O)[O-])cc1NC(=S)NC(NC(=O)Cc1ccc(OC)c(OC)c1)C(Cl)(Cl)Cl` (centres undefined)?
Dynein cargo inh: -0.24; SDO1 yeast rescue: -1.6; HCT116 bCat-KO: 4.9*; Autophagy mod: inactive; PTEN del growth: 4

How did CCn1c2ccccc2c2cc(NC(=O)CSc3nnc(-c4ccc(OC)c(OC)c4)n3N)ccc21 do in these assays?
Dynein cargo inh: -1.2; SDO1 yeast rescue: -0.86; HCT116 bCat-KO: 52; Autophagy mod: inactive; PTEN del growth: 61

How did CCOC(=O)c1nc(N2CCN(C(=O)OCC)CC2)c2c3c(sc2n1)CCCC3 do in these assays?
Dynein cargo inh: 0.35; SDO1 yeast rescue: -0.78; HCT116 bCat-KO: 113; Autophagy mod: active; PTEN del growth: 82

Results for CC(=O)Nc1ccc(S(=O)(=O)N2CCN(CC3CC4C=CC3C4)CC2)cc1 (centres undefined) ?
Dynein cargo inh: -0.6; Autophagy mod: inactive

How did O=S(=O)(c1ccc2ccccc2c1)N1CCN(C(=S)Nc2ccc(F)cc2)CC1 do in these assays?
Dynein cargo inh: -0.64; SDO1 yeast rescue: 0.94; HCT116 bCat-KO: 94; Autophagy mod: inactive; PTEN del growth: 95

How did COc1ccc(N2CC(C(=O)Nc3ccc(S(=O)(=O)N4CCOCC4)cc3)CC2=O)cc1 (centres undefined) do in these assays?
Dynein cargo inh: -0.4; Autophagy mod: inactive

What do the screens show for `CC1CCC(C(C)C)C(OC(=O)Cn2c(-c3ccccc3)[n+](C)c3ccccc32)C1` (centres undefined)?
Dynein cargo inh: -0.2; SDO1 yeast rescue: 0.44; HCT116 bCat-KO: 1.4*; Autophagy mod: active!; PTEN del growth: 1.9*

How did O=C(Nc1ccc2c(c1)nc1n2CCSC1)c1ccco1 do in these assays?
Dynein cargo inh: -0.93; SDO1 yeast rescue: -1.7; HCT116 bCat-KO: 106; Autophagy mod: active; PTEN del growth: 100

How did COc1ccc(OCc2cccc(C(=O)Nc3ccc(CN4CCCCC4)cc3)c2)cc1 do in these assays?
Dynein cargo inh: -0.43; SDO1 yeast rescue: -0.15; HCT116 bCat-KO: 10; Autophagy mod: inactive; PTEN del growth: 7

What do the screens show for `COc1cccc(-c2cc(C(=O)NCCN3CCOCC3)no2)c1`?
Dynein cargo inh: -0.24; SDO1 yeast rescue: -0.65; HCT116 bCat-KO: 100; Autophagy mod: inactive; PTEN del growth: 115

How did CN(C)CCNC(=O)/C(=C/c1ccc(-c2ccc(Cl)cc2)o1)NC(=O)c1ccccc1 do in these assays?
Dynein cargo inh: 4.6; SDO1 yeast rescue: 0.91; HCT116 bCat-KO: 0.9*; Autophagy mod: inactive; PTEN del growth: 0.8*

What do the screens show for `O=C1c2ccccc2NC(c2ccc(-c3cccc([N+](=O)[O-])c3)o2)N1O` (centres undefined)?
Dynein cargo inh: 2.2; SDO1 yeast rescue: 0.08; HCT116 bCat-KO: 12; Autophagy mod: inactive; PTEN del growth: 10

How did COc1ccccc1N=c1oc2c(OC)cccc2cc1C(=O)NCc1ccco1 do in these assays?
Dynein cargo inh: -0.75; SDO1 yeast rescue: 1.2; HCT116 bCat-KO: 12; Autophagy mod: inactive; PTEN del growth: 7

How did Cc1cccc(NC(=O)CSc2nc3ccccc3c3nc(CCc4c(C)n[nH]c4C)nn23)c1 do in these assays?
Dynein cargo inh: 0.0086; SDO1 yeast rescue: -0.8; HCT116 bCat-KO: 8; Autophagy mod: inactive; PTEN del growth: 15

What do the screens show for `COc1ccc(Br)cc1/C=C/C(=O)c1ccc(NC(C)=O)cc1`?
Dynein cargo inh: -3.5*; SDO1 yeast rescue: -1.2; HCT116 bCat-KO: 4.9*; Autophagy mod: inactive; PTEN del growth: 1.3*

What do the screens show for `O=C(CCn1nc(-c2ccc(Cl)cc2)c2ccccc2c1=O)Nc1cccnc1`?
Dynein cargo inh: 2.4; Autophagy mod: inactive

How did O=C(Nc1nc2ccccc2n1CCN1CCOCC1)c1cn(-c2ccccc2)nc1-c1ccccc1 do in these assays?
Dynein cargo inh: 0.75; SDO1 yeast rescue: -2.1; HCT116 bCat-KO: 17; Autophagy mod: active; PTEN del growth: 10

Results for COc1ccc(OC)c(Nc2ncnc3c2cnn3-c2cccc(C)c2)c1 ?
Dynein cargo inh: -1.6; SDO1 yeast rescue: -0.28; HCT116 bCat-KO: 25; Autophagy mod: active; PTEN del growth: 26

Results for Cc1cc(-c2n[nH]c(=S)n2/N=C/C(Cl)=C/c2ccccc2)n[nH]1 ?
Dynein cargo inh: -0.37; SDO1 yeast rescue: -0.92; HCT116 bCat-KO: 5.0*; Autophagy mod: inactive; PTEN del growth: 2.2*

How did CC1=CC(C)(C)n2c(O)c(C3=NC(=S)NC3=O)c3cc(OC(=O)c4cccc5ccccc45)cc1c32 do in these assays?
Dynein cargo inh: 0.036; SDO1 yeast rescue: -0.14; HCT116 bCat-KO: 1.8*; Autophagy mod: inactive; PTEN del growth: 0.9*

What do the screens show for `CCc1ccc2[nH]c(=O)c(CN(CCCN3CCOCC3)C(=O)Nc3cccc(Cl)c3)cc2c1`?
Dynein cargo inh: 1.6; SDO1 yeast rescue: 0.04; HCT116 bCat-KO: 1.9*; Autophagy mod: inactive; PTEN del growth: 1.9*

What do the screens show for `C=CCn1cnc2c(nnn2-c2ccc(OC)c(OC)c2)c1=O`?
Dynein cargo inh: -0.0012; Autophagy mod: inactive

Results for CCN(CCNC(=O)Nc1ccc(Cl)cc1)c1ccccc1 ?
Dynein cargo inh: -0.23; SDO1 yeast rescue: -1.5; HCT116 bCat-KO: 43; Autophagy mod: active; PTEN del growth: 18

Source: PubChem
